According to ChEMBL document CHEMBL4732260, “Developing novel classes of protein kinase CK1δ inhibitors by fusing [1,2,4]triazole with different bicyclic heteroaromatic systems” (Eur J Med Chem, 2021):
Active and inactive are the calls of the source. The rule behind the calls is not given here.

Assays:
[1] = molecular target: T1, Casein kinase I isoform delta (Homo sapiens, UniProt P48730); experiment: Inhibition of recombinant human N-terminal GST-tagged CK1delta (1 to 294 residues) using casein as substrate measured after 60 mins in presence of ATP by Kinase-Glo reagent-based luminescence assay
Target sequence in this assay (P48730 whole entry, the tested form may be a part, canonical isoform): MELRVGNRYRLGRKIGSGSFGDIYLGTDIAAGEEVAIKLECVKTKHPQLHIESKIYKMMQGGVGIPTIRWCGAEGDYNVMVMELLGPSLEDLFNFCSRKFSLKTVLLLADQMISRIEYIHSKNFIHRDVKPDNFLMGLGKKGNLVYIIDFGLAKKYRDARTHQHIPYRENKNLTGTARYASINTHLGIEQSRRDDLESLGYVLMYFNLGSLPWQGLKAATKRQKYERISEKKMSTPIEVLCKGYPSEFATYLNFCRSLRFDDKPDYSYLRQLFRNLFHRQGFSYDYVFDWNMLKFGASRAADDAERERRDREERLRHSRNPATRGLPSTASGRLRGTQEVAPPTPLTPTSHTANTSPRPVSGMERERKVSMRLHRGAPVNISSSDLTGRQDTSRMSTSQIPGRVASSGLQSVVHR

[2] = molecular target: T1, Casein kinase I isoform delta; experiment: Inhibition of recombinant human N-terminal GST-tagged CK1delta (1 to 294 residues) at 40 uM using casein as substrate measured after 60 mins in presence of ATP by Kinase-Glo reagent-based luminescence assay relative to control
Target sequence in this assay (P48730 whole entry, looked up, the tested form may be a part, canonical isoform): as the sequence (P48730 whole entry, the tested form may be a part, canonical isoform) above

[3] = molecular target: T2, Casein kinase I isoform epsilon (Homo sapiens, UniProt P49674); experiment: Inhibition of wild-type human CK1epsilon using PLSRTLpSVASLPGL as substrate incubated for 70 mins in presence of ATP by Kinase-Glo luminescence assay
Target sequence in this assay (P49674 whole entry, canonical isoform): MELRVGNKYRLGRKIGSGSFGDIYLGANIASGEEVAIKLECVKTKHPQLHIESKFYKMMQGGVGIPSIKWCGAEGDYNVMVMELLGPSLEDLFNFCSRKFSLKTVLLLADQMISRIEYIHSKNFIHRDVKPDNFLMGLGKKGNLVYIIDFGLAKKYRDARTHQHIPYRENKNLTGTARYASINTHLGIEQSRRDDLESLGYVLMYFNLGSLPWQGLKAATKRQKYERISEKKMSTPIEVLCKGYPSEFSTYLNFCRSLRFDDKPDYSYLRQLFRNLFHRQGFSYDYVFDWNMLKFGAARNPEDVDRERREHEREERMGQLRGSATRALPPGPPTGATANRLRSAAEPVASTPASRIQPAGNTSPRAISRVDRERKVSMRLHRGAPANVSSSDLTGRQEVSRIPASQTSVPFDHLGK

[4] = molecular target: T1, Casein kinase I isoform delta; experiment: Inhibition of wild-type human CK1delta using PLSRTLpSVASLPGL as substrate incubated for 40 mins in presence of ATP by Kinase-Glo luminescence assay
Target sequence in this assay (P48730 whole entry, the tested form may be a part, canonical isoform): as the sequence (P48730 whole entry, the tested form may be a part, canonical isoform) above

[5] = molecular target: T1, Casein kinase I isoform delta; experiment: Binding affinity to wild-type human full length CSNK1D (M1 to K409 residues) expressed in bacterial expression system at 10 uM by Kinomescan method relative to control
In short: (§1)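 KINOMEscan competition binding across the CK1 isoform panel, compound at 10 µM. Reported as % binding relative to a […].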
Target sequence in this assay (P48730 whole entry, looked up, the tested form may be a part, canonical isoform): as the sequence (P48730 whole entry, the tested form may be a part, canonical isoform) above

[6] = molecular target: T3, Casein kinase I isoform alpha-like (Homo sapiens) (UniProt Q8N752); experiment: Binding affinity to wild-type human full length CSNK1A1L (M1 to N337 residues) expressed in bacterial expression system at 10 uM by Kinomescan method relative to control; in short: as §1
T3 sequence (whole entry): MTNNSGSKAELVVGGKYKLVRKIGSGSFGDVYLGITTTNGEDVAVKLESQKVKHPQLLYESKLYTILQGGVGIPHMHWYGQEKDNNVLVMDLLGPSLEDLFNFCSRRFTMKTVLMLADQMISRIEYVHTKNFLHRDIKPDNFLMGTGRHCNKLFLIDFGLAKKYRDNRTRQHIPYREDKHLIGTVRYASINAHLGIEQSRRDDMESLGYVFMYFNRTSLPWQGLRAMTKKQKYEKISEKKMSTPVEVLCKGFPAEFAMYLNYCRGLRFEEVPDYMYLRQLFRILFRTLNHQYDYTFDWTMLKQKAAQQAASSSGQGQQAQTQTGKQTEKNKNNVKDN

[7] = molecular target: Casein kinase I isoform gamma-1 (Homo sapiens) (UniProt Q9HCP0); experiment: Binding affinity to wild-type human partial length CSNK1G1 (T15 to S353 residues) expressed in bacterial expression system at 10 uM by Kinomescan method relative to control; in short: as §1
[8] = molecular target: Casein kinase I isoform gamma-3 (Homo sapiens) (UniProt Q9Y6M4); experiment: Binding affinity to wild-type human full length CSNK1G3 (M1 to K447 residues) expressed in bacterial expression system at 10 uM by Kinomescan method relative to control; in short: as §1
[9] = molecular target: Casein kinase I isoform alpha (Homo sapiens) (UniProt P48729); experiment: Binding affinity to wild-type human partial length CSNK1A1 (M1 to L301 residues) expressed in mammalian expression system at 10 uM by Kinomescan method relative to control; in short: as §1
[10] = molecular target: T2, Casein kinase I isoform epsilon; experiment: Binding affinity to wild-type human full length CSNK1E (M1 to K416 residues) expressed in bacterial expression system at 10 uM by Kinomescan method relative to control; in short: as §1
Target sequence in this assay (P49674 whole entry, looked up, canonical isoform): as the sequence (P49674 whole entry, canonical isoform) above

PBL [11] = experiment: Cytotoxicity against PHA-stimulated human PBL assessed as inhibition of cell growth after 72 hrs by resazurin based assay
In short: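 PBL isolated from buffy coats by Lymphoprep density gradient, held overnight in RPMI-1640 with 10% FBS. Non-adherent cells at 5×10^5 cells/mL with 2.5 µg/mL PHA. 72 h compound exposure; viability by resazurin fluorescence at 590 nm over 4 h.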

PBL [12] = experiment: Cytotoxicity against human PBL cells assessed as inhibition of cell growth after 72 hrs by resazurin based assay
In short: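 Gradient-isolated PBL held overnight in RPMI-1640 with 10% FBS. Non-adherent resting cells (no PHA) at 5×10^5 cells/mL, exposed to compounds for 72 h. Viability read as resazurin fluorescence at 590 nm over 4 h.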

[13] = molecular target: Casein kinase I isoform gamma-2 (Homo sapiens) (UniProt P78368); experiment: Binding affinity to wild-type human full length CSNK1G2 (M1 to K415 residues) expressed in bacterial expression system at 10 uM by Kinomescan method relative to control; in short: as §1
[14] = molecular target: T1, Casein kinase I isoform delta; experiment: ATP competitive inhibition of recombinant human N-terminal GST-tagged CK1delta (1 to 294 residues) in presence of varying level of ATP by Kinase-Glo reagent-based luminescence assay
In short: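 Truncated enzyme (16 ng) in 50 mM HEPES pH 7.5, 1 mM EDTA, 1 mM EGTA, 15 mM Mg acetate with 0.1% casein; ATP in the added mix at 4, 40 or 400 µM (Fig. 8-B gives 2, 20, 200 µM). 60 min at 30 °C, then Kinase-Glo, luminescence read after 10 min at 25 °C. Activity is compared across ATP levels.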
Target sequence in this assay (P48730 whole entry, looked up, the tested form may be a part, canonical isoform): as the sequence (P48730 whole entry, the tested form may be a part, canonical isoform) above

[15] = molecular target: T1, Casein kinase I isoform delta; experiment: Inhibition of recombinant human full-length N-terminal GST-tagged CK1delta using casein as substrate measured after 10 mins in presence of ATP by Kinase-Glo reagent-based luminescence assay
In short: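 Full-length CK1δ at 26 nM with 0.1% casein and 4 µM ATP added, in 50 mM HEPES pH 7.5, 1 mM EDTA, 1 mM EGTA, 15 mM Mg acetate. Ten inhibitor concentrations from 100 to 0.026 µM. 10 min at 30 °C, Kinase-Glo stop, luminescence read after 10 min at 30 °C. IC50 given as mean ± standard error of three independent experiments.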
Target sequence in this assay (P48730 whole entry, the tested form may be a part, canonical isoform): as above

Fibroblast = experiment: Cytotoxicity against human fibroblast assessed as inhibition of cell growth after 72 hrs by resazurin based assay
In short: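 Normal adult fibroblasts grown in DMEM with 10% FBS, seeded at 2×10^4 cells per well. Compounds added after 24 h at several concentrations; viability read 72 h later by resazurin fluorescence at 590 nm over 4 h.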

[16] = Inhibition of porcine brain CK1delta using RRKHAAIGpSAYSITA as substrate incubated for 30 mins in presence of [gamma-33P]ATP by scintillation counting method; format: tissue-based, Sus scrofa domesticus

Casein kinase I isoform alpha (Homo sapiens), sequence (P48729 2-337 limits assumed): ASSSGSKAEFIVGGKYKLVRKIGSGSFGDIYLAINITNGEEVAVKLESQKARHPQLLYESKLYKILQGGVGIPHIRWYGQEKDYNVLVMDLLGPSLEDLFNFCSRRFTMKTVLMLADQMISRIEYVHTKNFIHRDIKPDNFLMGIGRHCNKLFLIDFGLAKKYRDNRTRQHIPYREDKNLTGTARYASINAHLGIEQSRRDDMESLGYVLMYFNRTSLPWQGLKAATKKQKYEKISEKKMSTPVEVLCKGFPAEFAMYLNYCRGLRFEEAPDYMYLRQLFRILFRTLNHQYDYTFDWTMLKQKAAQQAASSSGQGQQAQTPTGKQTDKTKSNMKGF
Casein kinase I isoform gamma-1 (Homo sapiens), sequence (Q9HCP0 whole entry, looked up, the tested form may be a part, canonical isoform): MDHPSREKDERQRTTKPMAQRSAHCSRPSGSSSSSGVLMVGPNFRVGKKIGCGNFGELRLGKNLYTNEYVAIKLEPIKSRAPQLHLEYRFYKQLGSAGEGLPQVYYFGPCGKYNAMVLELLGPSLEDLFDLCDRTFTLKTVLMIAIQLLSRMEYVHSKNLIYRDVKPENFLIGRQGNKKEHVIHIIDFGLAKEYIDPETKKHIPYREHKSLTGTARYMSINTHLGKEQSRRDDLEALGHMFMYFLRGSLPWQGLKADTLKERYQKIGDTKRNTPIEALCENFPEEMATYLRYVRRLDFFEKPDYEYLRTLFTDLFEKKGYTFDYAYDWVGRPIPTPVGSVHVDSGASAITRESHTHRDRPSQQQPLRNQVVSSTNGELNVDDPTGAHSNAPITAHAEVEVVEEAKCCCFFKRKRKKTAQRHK
Casein kinase I isoform gamma-3 (Homo sapiens), sequence (Q9Y6M4 whole entry, looked up, the tested form may be a part, canonical isoform): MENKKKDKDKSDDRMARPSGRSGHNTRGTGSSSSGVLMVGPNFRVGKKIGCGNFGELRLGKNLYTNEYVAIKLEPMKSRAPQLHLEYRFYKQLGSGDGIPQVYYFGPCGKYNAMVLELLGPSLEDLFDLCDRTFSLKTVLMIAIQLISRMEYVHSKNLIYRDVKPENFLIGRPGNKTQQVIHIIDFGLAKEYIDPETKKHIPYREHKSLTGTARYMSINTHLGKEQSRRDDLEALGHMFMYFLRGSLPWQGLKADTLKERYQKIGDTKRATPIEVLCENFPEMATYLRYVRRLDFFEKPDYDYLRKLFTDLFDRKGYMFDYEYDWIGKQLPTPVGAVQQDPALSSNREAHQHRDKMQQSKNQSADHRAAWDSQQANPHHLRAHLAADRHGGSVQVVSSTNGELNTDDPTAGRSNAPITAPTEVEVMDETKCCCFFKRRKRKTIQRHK
Casein kinase I isoform gamma-2 (Homo sapiens), sequence (P78368 whole entry, looked up, the tested form may be a part, canonical isoform): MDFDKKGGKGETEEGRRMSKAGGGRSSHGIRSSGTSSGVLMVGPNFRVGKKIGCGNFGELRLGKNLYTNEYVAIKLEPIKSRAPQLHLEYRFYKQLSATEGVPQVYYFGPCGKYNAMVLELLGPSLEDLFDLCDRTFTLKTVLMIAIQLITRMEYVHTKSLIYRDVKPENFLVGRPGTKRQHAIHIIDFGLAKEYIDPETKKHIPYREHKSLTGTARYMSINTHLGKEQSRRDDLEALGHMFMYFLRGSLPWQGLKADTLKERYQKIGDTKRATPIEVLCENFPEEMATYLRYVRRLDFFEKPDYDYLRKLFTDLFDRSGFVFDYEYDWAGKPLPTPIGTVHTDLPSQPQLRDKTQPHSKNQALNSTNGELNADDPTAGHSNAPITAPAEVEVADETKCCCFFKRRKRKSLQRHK

| Compound | IC50 [1] [nM] | inhibition [2] [%] | other results |
| --- | --- | --- | --- |
| CCOC(=O)c1cnc(N)n2nc(-c3ccncc3)nc12 | 20200 | 59.7 | – |
| Nc1ncc(C(=O)O)c2nc(-c3cccc(O)c3)nn12 | 26700 | 75.8 | – |
| CCOC(=O)c1cnc(N)n2nc(-c3cccc(O)c3)nc12 | 2060 | 88.9 | – |
| CCOC(=O)c1cnc(N)n2nc(-c3ccc(OCc4ccccc4)cc3)nc12 | – | 39.7 | – |
| CCNC(=O)c1cnc(N)n2nc(-c3cc(O)cc(O)c3)nc12 | 990 | 86.1 | – |
| CCOC(=O)c1cnc(N)n2nc(C3CCCC3)nc12 | 12300 | 76.8 | – |
| CCOC(=O)c1cnc(N)n2nc(-c3cccc([N+](=O)[O-])c3)nc12 | – | 21.6 | – |
| CCOC(=O)c1cnc(NCc2ccc(OC)c(OC)c2)n2nc(-c3ccccc3)nc12 | – | 35.7 | – |
| CCOC(=O)c1cnc(N)n2nc(-c3cccc(OC)c3)nc12 | 25000 | 52 | – |
| CCOC(=O)c1cnc(N)n2nc(-c3cccc(F)c3)nc12 | 15200 | 53.7 | – |
| NCCNC(=O)c1cnc(N)n2nc(-c3cccc(O)c3)nc12 | 1260 | 93 | – |
| CCOC(=O)c1cnc(NCc2ccccc2)n2nc(-c3cccc(O)c3)nc12 | – | 1.2 | – |
| CCOC(=O)c1cnc(NC)n2nc(-c3cccc(O)c3)nc12 | – | 7.1 | – |
| Nc1nccc(-c2c(-c3ccc(F)cc3)ncn2C2CCN(Cc3ccon3)CC2)n1 | – | – | IC50 [3]: 17 nM; IC50 [4]: 3.9 nM |
| CCOC(=O)c1cnc(N)n2nc(-c3cc4ccccc4[nH]3)nc12 | – | 22.4 | – |
| CCOC(=O)c1cnc(N)n2nc(-c3cc(OC)cc(OC)c3)nc12 | – | 18.8 | – |
| CCOC(=O)c1cnc(NCc2ccc(OC)c(OC)c2)n2nc(-c3ccc(F)cc3)nc12 | – | 11.3 | – |
| CCOC(=O)c1cnc(N)n2nc(-c3ccc(O)cc3)nc12 | – | 39.3 | – |

| Compound | IC50 [1] [nM] | inhibition [2] [%] | other results |
| --- | --- | --- | --- |
| NCCNC(=O)c1cnc(N)n2nc(-c3cc(O)cc(O)c3)nc12 | 210 | 93.6 | – |
| CC(C)(C)OC(=O)NCCNC(=O)c1cnc(N)n2nc(-c3cc(O)cc(O)c3)nc12 | 5320 | 84.2 | – |
| CCOC(=O)c1cnc(N)n2nc(-c3ccc(OC)cc3)nc12 | – | 50.3 | – |
| CCOC(=O)c1cnc(N)n2nc(-c3cc(O)cc(O)c3)nc12 | 480 | 97.8 | – |
| CCOC(=O)c1cnc(NCc2ccccc2)n2nc(-c3cccc(OC)c3)nc12 | – | 10.9 | – |
| Oc1cccc(-c2nc3nc(NCc4ccccc4)nc(NCc4ccccc4)n3n2)c1 | – | -8.5 | – |
| CCOC(=O)c1cnc(N)n2nc(C)nc12 | 15200 | 66.6 | – |
| CCOC(=O)c1cnc(N)n2nc(-c3ccccc3)nc12 | 8670 | 62.2 | – |
| CCNC(=O)c1cnc(N)n2nc(-c3cccc(O)c3)nc12 | 320 | 90.4 | – |
| CCOC(=O)c1cnc(N)n2nc(-c3ccc(O)c(O)c3)nc12 | 4750 | 98 | – |
| CCOC(=O)c1cnc(NCc2ccc(-c3ccccc3)cc2)n2nc(-c3cccc(OC)c3)nc12 | – | 17.5 | – |
| CCOC(=O)c1cnc(N)n2nc(-c3cccc(N)c3)nc12 | 16600 | 66.8 | – |
| CCOC(=O)c1cnc(N)n2nc(-c3ccc(F)cc3)nc12 | – | 44.7 | – |
| CCC(CO)Nc1nc(NCc2ccc(-c3ccccn3)cc2)c2ncn(C(C)C)c2n1 (configuration not stated) | – | – | IC50 [16]: 400 nM |
| CCOC(=O)c1cnc(NCc2ccc(-c3ccccc3)cc2)n2nc(-c3cccc(O)c3)nc12 | – | 9 | – |
| CC(C)(C)OC(=O)NCCNC(=O)c1cnc(N)n2nc(-c3cccc(O)c3)nc12 | – | 16.8 | – |
| Nc1nc(NC2CCCCC2)nc2nc(-c3cc(O)cc(O)c3)nn12 | 670 | 89.3 | – |
| COc1cc(O)cc(-c2nc3nc(NC4CCCCC4)nc(N)n3n2)c1 | 3300 | 68.6 | – |

Now from value to compound, other results behind:

| IC50 [1] [nM] | inhibition [2] [%] | Compound | other results |
| --- | --- | --- | --- |
| – | 4.5 | COc1cc(OC)cc(-c2nc3nc(NCc4ccccc4)nc(N)n3n2)c1 | – |
| 530 | 79.7 | Cc1cccc(CNc2nc(N)n3nc(-c4cc(O)cc(O)c4)nc3n2)c1 | – |
| 910 | 93.8 | Nc1nc(NCc2ccccc2)nc2nc(-c3ccc(O)c(O)c3)nn12 | – |
| 470 | 87 | Nc1nc(NCc2ccc(F)cc2)nc2nc(-c3cc(O)cc(O)c3)nn12 | – |
| 750 | 95.8 | Nc1nc(NCc2ccc(Cl)cc2)nc2nc(-c3cc(O)cc(O)c3)nn12 | – |
| 180 | 85.3 | Nc1nc(NCc2ccccc2)nc2nc(-c3cc(O)cc(O)c3)nn12 | Activity [5]: 14%; Activity [6]: 14%; Activity [7]: 32%; Activity [8]: 14%; Activity [9]: 3.2%; Activity [10]: 1.4%; IC50 (PBL [11]): > 10000 nM; IC50 (PBL [12]): > 10000 nM; Activity [13]: 20%; inhibition [14]: Active; IC50 [15]: 300 nM; IC50 (Fibroblast): > 10000 nM |
| – | 13.9 | COc1cc(OC)cc(-c2nc3nc(NCc4cccc(C)c4)nc(N)n3n2)c1 | – |
| – | 9.7 | COc1cc(OC)cc(-c2nc3nc(NCc4ccc(Cl)cc4)nc(N)n3n2)c1 | – |
| – | 33.5 | COc1cc(OC)cc(-c2nc3cc(N(C)C)nc(N)n3n2)c1 | – |
| 460 | 84.2 | Nc1nc(NCc2ccccc2)nc2nc(-c3cccc(O)c3)nn12 | – |
| – | 19.4 | COc1cc(OC)cc(-c2nc3cc(NCc4ccccc4)nc(N)n3n2)c1 | – |
| 300 | 75.2 | Nc1nc(NCc2ccccc2)cc2nc(-c3cccc(O)c3)nn12 | – |
| – | 10.5 | COc1cc(OC)cc(-c2nc3nc(NCc4ccc(F)cc4)nc(N)n3n2)c1 | – |
| 1320 | 70.4 | Nc1nc(NCc2ccccc2)nc2nc(-c3ccc(O)cc3)nn12 | – |
| – | 18.1 | COc1cccc(-c2nc3nc(NCc4ccccc4)nc(N)n3n2)c1 | – |
| 740 | 80.2 | Nc1nc(NCc2ccccc2)cc2nc(-c3cc(O)cc(O)c3)nn12 | – |
